Data reported in ChEMBL document CHEMBL1130139, “Synthesis and activity of 6-substituted purine linker amino acid immunostimulants” (1997).
“And” between values parts separate entries of the source, which are not always exact repeats. Equal entries are not always repeated.

Key:
Format in all cases: functional
Mus musculus [1] = species on record: Mus musculus; assay: In vitro cytotoxic T-Lymphocyte (CTL) activity relative to interleukin 2 was obtained at a concentration of 10 e -7 M(++ represents 41 - 60% of interleukin 2)
Procedure, shortened: (§1)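 Splenocytes from 6- to 8-week-old female C57BL/6 and irradiated (3000 rads) DBA/2 mice, 10⁷ cells, were cultured together in RPMI 1640 with 10% FCS. Culture ran 120 h at 37 °C in 5% CO₂, with [³H]thymidine pulse of an aliquot. Percent specific lysis was scaled to IL 2 (taken as 100%) and scored 0 to ++++ in 20% bands.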

Mus musculus [2] = species on record: Mus musculus; assay: In vitro cytotoxic T-Lymphocyte (CTL) activity relative to interleukin 2 was obtained at a concentration of 10 e […](++ represents 41 - 60% of interleukin 2); procedure, shortened: as §1
Mus musculus [3] = species on record: Mus musculus; assay: In vitro cytotoxic T-Lymphocyte (CTL) activity relative to interleukin 2 was obtained at a concentration of 10 e -5 M(+ represents 21 - 40% of interleukin 2); procedure, shortened: as §1
Mus musculus [4] = species on record: Mus musculus; assay: In vitro cytotoxic T-Lymphocyte (CTL) activity relative to interleukin 2 was obtained at a concentration of 10 e -7 M(+ represents 21 - 40% of interleukin 2); procedure, shortened: as §1
Mus musculus [5] = species on record: Mus musculus; assay: In vitro cytotoxic T-Lymphocyte (CTL) activity relative to interleukin 2 was obtained at a concentration of 10 e -9 M(++ represents 41 - 60% of interleukin 2); procedure, shortened: as §1
Mus musculus [6] = species on record: Mus musculus; assay: In vitro cytotoxic T-Lymphocyte (CTL) activity relative to interleukin 2 was obtained at a concentration of 10 e -7 M(++ represents 21 - 40% of interleukin 2); settings: in the assay text read “+ represents” for “++ represents”; procedure, shortened: as §1
Mus musculus [7] = species on record: Mus musculus; assay: In vitro cytotoxic T-Lymphocyte (CTL) activity relative to interleukin 2 was obtained at a concentration of 10 e -7 M (++ represents 41 - 60% of interleukin 2); procedure, shortened: as §1
Mus musculus [8] = species on record: Mus musculus; assay: In vitro cytotoxic T-Lymphocyte (CTL) activity relative to interleukin 2 was obtained at a concentration of 10 e -5 M (+ represents 21 - 40% of interleukin 2); procedure, shortened: as §1
Mus musculus [9] = species on record: Mus musculus; assay: In vitro cytotoxic T-Lymphocyte (CTL) activity relative to interleukin 2 was obtained at a concentration of 10 e -7 M(++ +represents 61 - 80% of interleukin 2); procedure, shortened: as §1
Mus musculus [10] = species on record: Mus musculus; assay: In vitro cytotoxic T-Lymphocyte (CTL) activity relative to interleukin 2 was obtained at a concentration of 10 e -7 M(++++ represents 81 - 100% of interleukin 2); procedure, shortened: as §1
Mus musculus [11] = species on record: Mus musculus; assay: In vitro cytotoxic T-Lymphocyte (CTL) activity relative to interleukin 2 was obtained at a concentration of 10 e -5 M(++ represents 41 - 60% of interleukin 2); procedure, shortened: as §1
Mus musculus [12] = assay: In vivo blood immunophenotyping (CD8+CD45+ cells) assay was performed by injecting 0 mg/Kg of compound intraperitoneally in mice
Procedure, shortened: (§2)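 Female 6- to 8-week-old C57BL/6 mice were dosed ip once daily for one, four or nine consecutive days, drug in physiological saline. For single dosing, groups of seven were used. Blood and spleen cells were ACK-lysed (pH 7.3, 5 min) and PBS-washed, then stained 45 min on ice with FITC/PE surface-marker antibodies. Cells were fixed in 1% paraformaldehyde and read by flow cytometry as relative subset percentages.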

Mus musculus [13] = assay: In vivo blood immunophenotyping (NK+CD3+ cells) assay was performed by injecting 0 mg/Kg of compound intraperitoneally in mice; procedure, shortened: as §2
Mus musculus [14] = assay: In vivo spleen immunophenotyping (CD8+CD45+ cells) assay was performed by injecting 50 mg/Kg of compound intraperitoneally in mice; procedure, shortened: as §2
Mus musculus [15] = assay: In vivo spleen immunophenotyping (CD8+CD45+ cells) assay was performed by injecting 0 mg/Kg of compound intraperitoneally in mice; procedure, shortened: as §2
Mus musculus [16] = assay: In vivo blood immunophenotyping (CD4+CD45+ cells) assay was performed by injecting 0 mg/Kg of compound intraperitoneally in mice; procedure, shortened: as §2
Mus musculus [17] = assay: In vivo spleen immunophenotyping (Ly5 cells) assay was performed by injecting 0 mg/Kg of compound intraperitoneally in mice; procedure, shortened: as §2
Mus musculus [18] = assay: In vivo blood immunophenotyping (CD4-CD11b+ cells) assay was performed by injecting 25 mg/Kg of compound intraperitoneally in mice; procedure, shortened: as §2
Mus musculus [19] = assay: In vivo spleen immunophenotyping (TCR cells) assay was performed by injecting 0 mg/Kg of compound intraperitoneally in mice; procedure, shortened: as §2
Mus musculus [20] = assay: In vivo blood immunophenotyping (CD4+CD45+ cells) assay was performed by injecting 100 mg/Kg of compound intraperitoneally in mice; procedure, shortened: as §2
Mus musculus [21] = assay: In vivo blood immunophenotyping (CD4+CD45+ cells) assay was performed by injecting 50 mg/Kg of compound intraperitoneally in mice; procedure, shortened: as §2
Mus musculus [22] = assay: In vivo blood immunophenotyping (CD8+CD45+ cells) assay was performed by injecting 25 mg/Kg of compound intraperitoneally in mice; procedure, shortened: as §2
Mus musculus [23] = assay: In vivo blood immunophenotyping (CD4-CD11b+ cells) assay was performed by injecting 0 mg/Kg of compound intraperitoneally in mice; procedure, shortened: as §2
Mus musculus [24] = assay: In vivo blood immunophenotyping (NK+CD3+ cells) assay was performed by injecting 50 mg/Kg of compound intraperitoneally in mice; procedure, shortened: as §2
Mus musculus [25] = assay: In vivo spleen immunophenotyping (CD8+CD45+ cells) assay was performed by injecting 25 mg/Kg of compound intraperitoneally in mice; procedure, shortened: as §2
Mus musculus [26] = assay: In vivo immunophenotyping (CD4+ cells) assay was performed by injecting 0 mg/Kg of compound intraperitoneally in mice and blood is collected; procedure, shortened: as §2
Mus musculus [27] = assay: In vivo blood immunophenotyping (NK+CD3- cells) assay was performed by injecting 0 mg/Kg of compound intraperitoneally in mice; procedure, shortened: as §2
Mus musculus [28] = assay: In vivo blood immunophenotyping (CD4+CD45+ cells) assay was performed by injecting 25 mg/Kg of compound intraperitoneally in mice; procedure, shortened: as §2
Mus musculus [29] = assay: In vivo spleen immunophenotyping (Ly5 cells) assay was performed by injecting 50 mg/Kg of compound intraperitoneally in mice; procedure, shortened: as §2
Mus musculus [30] = assay: In vivo blood immunophenotyping (CD8+CD45+ cells) assay was performed by injecting 50 mg/Kg of compound intraperitoneally in mice; procedure, shortened: as §2
Mus musculus [31] = assay: In vivo blood immunophenotyping (NK+CD3- cells) assay was performed by injecting 50 mg/Kg of compound intraperitoneally in mice; procedure, shortened: as §2
Mus musculus [32] = assay: In vivo immunophenotyping (CD4-CD8- cells) assay was performed by injecting 25 mg/Kg of compound intraperitoneally in mice and blood is collected; procedure, shortened: as §2
Mus musculus [33] = assay: In vivo blood immunophenotyping (CD4-CD11b+ cells) assay was performed by injecting 50 mg/Kg of compound intraperitoneally in mice; procedure, shortened: as §2
Mus musculus [34] = assay: In vivo blood immunophenotyping (NK+CD3+ cells) assay was performed by injecting 25 mg/Kg of compound intraperitoneally in mice; procedure, shortened: as §2
Mus musculus [35] = assay: In vivo immunophenotyping (CD4-CD8- cells) assay was performed by injecting 50 mg/Kg of compound intraperitoneally in mice and blood is collected; procedure, shortened: as §2
Mus musculus [36] = assay: In vivo spleen immunophenotyping (CD8+CD45+ cells) assay was performed by injecting 100 mg/Kg of compound intraperitoneally in mice; procedure, shortened: as §2
Mus musculus [37] = assay: In vivo spleen immunophenotyping (TCR cells) assay was performed by injecting 25 mg/Kg of compound intraperitoneally in mice; procedure, shortened: as §2
Mus musculus [38] = assay: In vivo spleen immunophenotyping (Ly5 cells) assay was performed by injecting 25 mg/Kg of compound intraperitoneally in mice; procedure, shortened: as §2
Mus musculus [39] = assay: In vivo immunophenotyping (CD4-CD8- cells) assay was performed by injecting 100 mg/Kg of compound intraperitoneally in mice and blood is collected; procedure, shortened: as §2
Mus musculus [40] = assay: In vivo blood immunophenotyping (NK+CD3- cells) assay was performed by injecting 25 mg/Kg of compound intraperitoneally in mice; procedure, shortened: as §2
Mus musculus [41] = assay: In vivo immunophenotyping (CD4-CD8- cells) assay was performed by injecting 0 mg/Kg of compound intraperitoneally in mice and blood is collected; procedure, shortened: as §2
Mus musculus [42] = assay: In vivo blood immunophenotyping (CD8+CD45+ cells) assay was performed by injecting 100 mg/Kg of compound intraperitoneally in mice; procedure, shortened: as §2
Mus musculus [43] = assay: In vivo spleen immunophenotyping (TCR cells) assay was performed by injecting 50 mg/Kg of compound intraperitoneally in mice; procedure, shortened: as §2

## CC1CN1c1ncnc2c1ncn2CCCCCOC(=O)N[C@@H](CCCNC(=N)N)C(=O)O (stereo partly drawn)
Mus musculus [1]
  CTL activity: 41 - 60% of interleukin 2

## CN(C)c1ncnc2c1ncn2CCCCCCOC(=O)N[C@@H](CCCNC(=N)N)C(=O)O
Mus musculus [1]
  CTL activity: 41 - 60% of interleukin 2

## CN(C)c1ncnc2c1ncn2CCCCCNC(=O)OCCCCCn1cnc2c(N(C)C)ncnc21
Mus musculus [1]
  CTL activity: 41 - 60% of interleukin 2

## CN(C)c1ncnc2c1ncn2CCCCCO
Mus musculus [2]
  CTL activity: 41 - 60% of interleukin 2

## CN(C)c1ncnc2c1ncn2CCCCCOC(=O)CCN
Mus musculus [1]
  CTL activity: 41 - 60% of interleukin 2

## CN(C)c1ncnc2c1ncn2CCCCCOC(=O)NC(CCCNC(N)=O)C(=O)O (stereo not drawn)
Mus musculus [3]
  CTL activity: 21 - 40% of interleukin 2

## CN(C)c1ncnc2c1ncn2CCCCCOC(=O)NCC(=O)O
Mus musculus [4]
  CTL activity: 21 - 40% of interleukin 2

## CN(C)c1ncnc2c1ncn2CCCCOC(=O)N[C@@H](CCCNC(=N)N)C(=O)O
Mus musculus [5]
  CTL activity: 41 - 60% of interleukin 2

## CN(C)c1ncnc2c1ncn2C[C@H]1CC[C@@H](COC(=O)N[C@@H](CCCNC(=N)N)C(=O)O)CC1
Mus musculus [3]
  CTL activity: 21 - 40% of interleukin 2

## CN(C)c1ncnc2c1ncn2C[C@H]1CC[C@H](COC(=O)N[C@@H](CCCNC(=N)N)C(=O)O)CC1
Mus musculus [1]
  CTL activity: 41 - 60% of interleukin 2

## N=C(N)NCCC[C@@H](NC(=O)OCCCCCn1cnc2c(O)ncnc21)C(=O)O
Mus musculus [1]
  CTL activity: 41 - 60% of interleukin 2

## N=C(N)NCCC[C@H](NC(=O)OCCCCCn1cnc2c(N3CCC3)ncnc21)C(=O)O
Mus musculus [6]
  CTL activity: 21 - 40% of interleukin 2

## N=C(N)NCCC[C@H](NC(=O)OCCCCCn1cnc2c(NC3CC3)ncnc21)C(=O)O
Mus musculus [6]
  CTL activity: 21 - 40% of interleukin 2

## CN(C)c1ncnc2c1ncn2CCSCCOC(=O)NC(CCCNC(=N)N)C(=O)O (single isomer, unassigned)
Mus musculus [7]
  CTL activity: 41 - 60% of interleukin 2

## CNc1ncnc2c1ncn2CCCCCOC(=O)NC(CCCNC(=N)N)C(=O)O (single isomer, unassigned)
Mus musculus [8]
  CTL activity: 21 - 40% of interleukin 2

## N=C(N)NCCCC(NC(=O)OCCCCCn1cnc2c(N)ncnc21)C(=O)O (single isomer, unassigned)
Mus musculus [9]
  CTL activity: +
Mus musculus [4]
  CTL activity: 21 - 40% of interleukin 2

## N=C(N)NCCCC(NC(=O)OCCCCCn1cnc2c(NN)ncnc21)C(=O)O (single isomer, unassigned)
Mus musculus [10]
  CTL activity: ++

## N=C(N)NCCCC(NC(=O)OCCCCCn1cnc2c(O)ncnc21)C(=O)O (single isomer, unassigned)
Mus musculus [1]
  CTL activity: 41 - 60% of interleukin 2

## N=C(N)NCCCC(NC(=O)OCCCCCn1cnc2c(S)ncnc21)C(=O)O (single isomer, unassigned)
Mus musculus [4]
  CTL activity: 21 - 40% of interleukin 2

## N=C(N)NCCCC(NC(=O)OCCCCCn1cnc2cncnc21)C(=O)O (single isomer, unassigned)
Mus musculus [11]
  CTL activity: 41 - 60% of interleukin 2

## CN(C)c1ncnc2c1ncn2CCCCCOC(=O)N[C@@H](CCCNC(=N)N)C(=O)O [BCH-1393]
Mus musculus [12]
  Mean: 8.25 and 6.9
Mus musculus [13]
  Mean: 3.43
Mus musculus [14]
  Mean: 8.92
Mus musculus [15]
  Mean: 7.81
Mus musculus [16]
  Mean: 17.5
Mus musculus [17]
  Mean: 55.5
Mus musculus [18]
  Mean: 13.7
Mus musculus [19]
  Mean: 38.9
Mus musculus [20]
  Mean: 20.6
Mus musculus [21]
  Mean: 22.1
Mus musculus [22]
  Mean: 11.7 and 8.39
Mus musculus [23]
  Mean: 9.6
Mus musculus [24]
  Mean: 3.25
Mus musculus [25]
  Mean: 7.46
Mus musculus [26]
  Mean: 20.9 and 8.1
Mus musculus [27]
  Mean: 6.01
Mus musculus [28]
  Mean: 18.5
Mus musculus [29]
  Mean: 50.4
Mus musculus [30]
  Mean: 10.1 and 9.06
Mus musculus [31]
  Mean: 8.14
Mus musculus [32]
  Mean: 70.7
Mus musculus [33]
  Mean: 9.68
Mus musculus [34]
  Mean: 5.84
Mus musculus [35]
  Mean: 74.7
Mus musculus [36]
  Mean: 9.13
Mus musculus [37]
  Mean: 39.8
Mus musculus [38]
  Mean: 54.1
Mus musculus [39]
  Mean: 82.1
Mus musculus [40]
  Mean: 5.9
Mus musculus [41]
  Mean: 65.9
Mus musculus [42]
  Mean: 9.96
Mus musculus [43]
  Mean: 45.1
